Here are results for 56 molecules from ChEMBL document CHEMBL1153939, “Novel antagonists of serotonin-4 receptors: synthesis and biological evaluation of pyrrolothienopyrazines” (Bioorg Med Chem, 2009).

pKi: −log10 of the molar value.

Assay [1] deals with 5-hydroxytryptamine receptor 4 (Cavia porcellus) (UniProt O70528). As to the kind of experiment: Displacement of [3H]GR-113808 from 5HT4 receptor in guinea pig striatum membrane at 10 nM. The class given is cell membranes. In a few lines:
(§1)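 Guinea pig membranes (15 µg protein/mL) incubated 30 min at 37 °C with 0.6 nM [3H]GR113808 in 50 mM HEPES, pH 7.4, with fixed test concentrations. Nonspecific binding defined with 10 µM serotonin.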
In general terms: In a radioligand displacement assay an active substance lowers the binding of a labelled ligand.

Assay [2] deals with 5-hydroxytryptamine receptor 4 (Cavia porcellus, UniProt O70528). As to the kind of experiment: Displacement of [3H]GR-113808 from 5HT4 receptor in guinea pig striatum membrane. Type of assay: cell membranes. In a few lines:
as §1

Assay [3] deals with 5-hydroxytryptamine receptor 4 (Cavia porcellus) (UniProt O70528). Description: Displacement of [3H]GR-113808 from 5HT4 receptor in guinea pig striatum membrane at 1 uM. The class given is cell membranes. In short, it runs like this:
as §1

For assay [4], the target named is T1, 5-hydroxytryptamine receptor 3A (Homo sapiens, UniProt P46098).
T1 sequence (P46098 whole entry): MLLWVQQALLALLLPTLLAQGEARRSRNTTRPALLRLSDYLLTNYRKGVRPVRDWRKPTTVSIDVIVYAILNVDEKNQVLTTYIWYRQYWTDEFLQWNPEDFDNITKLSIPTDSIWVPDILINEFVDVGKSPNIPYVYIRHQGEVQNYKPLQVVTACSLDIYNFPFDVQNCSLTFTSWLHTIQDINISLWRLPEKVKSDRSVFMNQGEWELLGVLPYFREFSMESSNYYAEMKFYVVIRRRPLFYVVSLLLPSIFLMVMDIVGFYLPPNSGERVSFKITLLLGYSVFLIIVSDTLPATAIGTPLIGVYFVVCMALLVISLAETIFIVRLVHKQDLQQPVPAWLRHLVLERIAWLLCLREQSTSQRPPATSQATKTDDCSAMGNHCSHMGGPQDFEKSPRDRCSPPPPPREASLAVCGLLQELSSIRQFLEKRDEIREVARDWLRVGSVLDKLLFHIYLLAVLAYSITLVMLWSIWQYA
Description: Binding affinity at 5HT3 receptor.

In assay [5] the target is 5-hydroxytryptamine receptor 4 (Homo sapiens, UniProt Q13639). Description: Binding affinity at 5HT4 receptor.
5-hydroxytryptamine receptor 4 (Homo sapiens, UniProt Q13639), sequence (Q13639 whole entry): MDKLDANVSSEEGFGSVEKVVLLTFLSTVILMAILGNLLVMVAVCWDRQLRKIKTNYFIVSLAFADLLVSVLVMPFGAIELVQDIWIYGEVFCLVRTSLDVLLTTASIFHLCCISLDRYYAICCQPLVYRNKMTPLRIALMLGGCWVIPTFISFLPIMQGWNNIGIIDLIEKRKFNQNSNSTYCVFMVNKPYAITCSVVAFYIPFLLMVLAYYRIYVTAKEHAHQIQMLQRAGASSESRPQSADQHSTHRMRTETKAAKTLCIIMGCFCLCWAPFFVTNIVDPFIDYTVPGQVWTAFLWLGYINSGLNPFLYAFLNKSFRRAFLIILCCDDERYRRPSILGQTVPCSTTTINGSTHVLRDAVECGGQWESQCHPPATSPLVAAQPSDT

5-hydroxytryptamine receptor 4 (Cavia porcellus, UniProt O70528), sequence (O70528 whole entry): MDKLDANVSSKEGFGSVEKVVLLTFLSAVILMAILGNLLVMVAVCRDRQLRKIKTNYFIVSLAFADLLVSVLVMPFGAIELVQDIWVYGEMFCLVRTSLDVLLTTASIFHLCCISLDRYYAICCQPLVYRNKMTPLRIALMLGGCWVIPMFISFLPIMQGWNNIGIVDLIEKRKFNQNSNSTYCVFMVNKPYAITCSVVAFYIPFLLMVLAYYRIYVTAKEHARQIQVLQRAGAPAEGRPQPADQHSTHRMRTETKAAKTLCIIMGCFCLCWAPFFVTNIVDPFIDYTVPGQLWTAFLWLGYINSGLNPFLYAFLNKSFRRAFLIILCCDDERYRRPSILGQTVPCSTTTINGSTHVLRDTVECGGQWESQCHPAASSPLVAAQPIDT
5-hydroxytryptamine receptor 4 (Cavia porcellus), sequence (O70528 whole entry): as above

What is called inhibition is the percentage by which the read-out fell short of the control. Low readings indicate a weak effect, high ones a strong effect. As a reminder, the pKi is the negative decadic logarithm of the Ki, by convention in mol/L. A higher pKi goes with a small Ki. `C=CCCN1CCC(COc2nc3scc(C)c3n3cccc23)CC1`: the inhibition in assay [1] worked out at 28%; in assay [3] it was 100%. In addition, the pKi in assay [2] is 7.95.
For `CCCCN1CCN(CCOc2nc3ccsc3n3cccc23)CC1`, the results for the inhibition in assay [1] and in assay [3] were 12% and 66%, respectively.
Turning to `Cc1csc2nc(OCCCN3CCCCC3)c3cccn3c12`, the inhibition in assay [1] turned out to be 26%; in assay [3], 100%. This molecule also gave a pKi in assay [2] of 7.89.
Regarding `CCCCN1CCC(COc2nc3sccc3n3cccc23)CC1`, the results for the inhibition in assay [1] and in assay [3] were 56% and 100%, respectively. Further, the negative-log Ki (pKi) in assay [2] was 7.68.
For `c1cc2c(OCC3CCNCC3)nc3ccsc3n2c1`, the inhibition in assay [1] came out at 8%; in assay [3] it was 74%.
On the same counts, the results for `c1cc2c(OCCN3CCNCC3)nc3ccsc3n2c1` are 0% and 38%.
The corresponding values for `c1cc2c(OC3CCNCC3)nc3ccsc3n2c1` are 0% and 26%.
As for `c1cc2c(OCCCN3CCCC3)nc3ccsc3n2c1`, the inhibition in assay [1] worked out at 15%; in assay [3], 100%. The same molecule showed a negative logarithm of the Ki (pKi) in assay [2] of 7.13.
The corresponding values for `C=CCN1CCC(COc2nc3sccc3n3cccc23)CC1` are 49%, 99% and 7.53.
The corresponding values for `c1ccc(CN2CCC(COc3nc4ccsc4n4cccc34)CC2)cc1` are 0%, 100% and 7.20.
On the same counts, the results for `CCN(CC)CCCCOc1nc2ccsc2n2cccc12` are 34%, 100% and 7.79.
Take `c1cc2c(OCCN3CCCCC3)nc3ccsc3n2c1`: the inhibition in assay [1] was found to be 5%; in assay [3], 73%. This molecule had a negative-log Ki (pKi) in assay [2] of 6.38.
On the same counts, the results for `CN1CCC(COc2nc3ccsc3n3cccc23)CC1` are 0%, 100% and 7.23.
For the molecule `CCN(CC)CCOC(=O)c1cc(Cl)c(N)cc1OC`, in assay [4], the pKi was 6.90.
On to `C=CCCN1CCC(COc2nc3ccsc3n3cccc23)CC1`, for which the inhibition in assay [1] was 23%; in assay [3], 100%. In addition, the negative logarithm of the Ki (pKi) in assay [2] is 7.43.
In the case of `CCN1CCC(COc2nc3sccc3n3cccc23)CC1`, the results for the inhibition in assay [1] and in assay [3] were 0% and 92%, respectively.
Take `C=CCN1CCC(COc2nc3ccsc3n3cccc23)CC1`: the inhibition in assay [1] amounted to 32%; in assay [3], 95%. The pKi in assay [2] is 8.06.
As to `NCCOc1nc2ccsc2n2cccc12`, the inhibition in assay [1] and in assay [3] was 0% in each case.
As for `CCN1CCC(COc2nc3scc(C)c3n3cccc23)CC1`, the inhibition in assay [1] was determined as 30%; in assay [3], 100%. This molecule gave a negative-log Ki (pKi) in assay [2] of 8.02.
Regarding `c1cc2c(OCCN3CCCC3)nc3ccsc3n2c1`, the inhibition is 7% in assay [1] and 60% in assay [3].
On the same counts, the results for `c1cc2c(OCCN3CCOCC3)nc3ccsc3n2c1` are 12% and 18%.
On the same counts, the results for `c1cc2c(OCC3CCCCN3)nc3ccsc3n2c1` (configuration not stated) are 18% and 90%.
Regarding `CCCCCN1CCC(COc2nc3sccc3n3cccc23)CC1`, the values for the inhibition in assay [1] and in assay [3] were 13% and 100%, respectively. The negative logarithm of the Ki (pKi) in assay [2] was 7.31.
On to `CCCCN1CCC(Oc2nc3ccsc3n3cccc23)CC1`, for which the inhibition came to 1% in assay [1] and 50% in assay [3].
For the molecule `c1cc2c(OCCCN3CCCCC3)nc3ccsc3n2c1`, the inhibition in assay [1] amounted to 30%; in assay [3], 100%. The same molecule gave a pKi in assay [2] of 7.28.
Take `CCCCCN1CCC(COc2nc3scc(C)c3n3cccc23)CC1`: the inhibition in assay [1] stood at 20%; in assay [3], 100%.
As to `CC(C)N1CCC(COc2nc3ccsc3n3cccc23)CC1`, the figures for the inhibition in assay [1] and in assay [3] were 38% and 100%, respectively. Further, in assay [2], the negative-log Ki (pKi) was 7.74.
Regarding `CCCCCNC(=N)N/N=C/c1c[nH]c2ccc(OC)cc12` [TEGASEROD], the values for the pKi in assay [4] and in assay [5] were less than 5.00 and 8.40, respectively.
For the molecule `c1ccc(CN2CCN(CCOc3nc4ccsc4n4cccc34)CC2)cc1`, the figures for the inhibition in assay [1] and in assay [3] were 0% and 13%, respectively.
On the same counts, the results for `Cc1csc2nc(OCC3CCN(Cc4ccccc4)CC3)c3cccn3c12` are 11% and 100%.
On the same counts, the results for `CCCN1CCC(Oc2nc3ccsc3n3cccc23)CC1` are 10% and 67%.
In the case of `CNCCOc1nc2ccsc2n2cccc12`, the inhibition is 9% in assay [1] and 7% in assay [3].
On the same counts, the results for `c1cc2c(OCCCN3CCNCC3)nc3ccsc3n2c1` are 14% and 75%.
Take `CN1[C@@H]2CC[C@H]1C[C@@H](OC(=O)c1c[nH]c3ccccc13)C2` [TROPISETRON]: the negative logarithm of the Ki (pKi) in assay [5] was 6.70.
Take `CCCN1CCN(CCOc2nc3ccsc3n3cccc23)CC1`: the values for the inhibition in assay [1] and in assay [3] were 0% and 72%, respectively.
For the molecule `COCCCN1CCC(NC(=O)c2cc(Cl)c(N)c3c2OCC3)CC1` [PRUCALOPRIDE], the pKi in assay [4] was 5.40.
As for `CCCCN1CCC(COC(=O)c2cc(Cl)c(N)c3c2OCCO3)CC1`, the values for the pKi in assay [4] and in assay [5] were 6.80 and 10.80, respectively.
As for `c1cc2c(OCCC3CCCCN3)nc3ccsc3n2c1` (configuration not stated), the inhibition in assay [1] came to 5%; in assay [3] it was 90%. In addition, in assay [2], the negative-log Ki (pKi) is 6.21.
As to `CCC(C)N1CCC(COc2nc3scc(C)c3n3cccc23)CC1` (configuration not stated), the inhibition was 18% in assay [1] and 100% in assay [3].
The corresponding values for `CCCN1CCCC(COc2nc3ccsc3n3cccc23)C1` (configuration not stated) are 0% and 91%.
Take `COc1cc(N)c(Cl)cc1C(=O)OCCCN1CCCCC1`: the negative-log Ki (pKi) in assay [4] was 5.70; in assay [5], 7.50.
`Cc1csc2nc(OCC3CCN(C)CC3)c3cccn3c12`: the inhibition in assay [1] was 13%; in assay [3] it was 100%.
Take `C=CCN1CCC(COc2nc3scc(C)c3n3cccc23)CC1`: the inhibition was 26% in assay [1] and 100% in assay [3]. Also, the pKi in assay [2] is 8.07.
On the same counts, the results for `CCCN1CCC(COc2nc3sccc3n3cccc23)CC1` are 54%, 100% and 7.93.
Turning to `CCCCN1CCC(COc2nc3scc(C)c3n3cccc23)CC1`, the inhibition worked out at 75% in assay [1] and 100% in assay [3]. The negative logarithm of the Ki (pKi) in assay [2] was 8.27.
Take `c1cc2c(OC3CN4CCC3CC4)nc3ccsc3n2c1` (configuration not stated): the inhibition was found to be 11% in assay [1] and 53% in assay [3].
For `CN1CCC(COc2nc3sccc3n3cccc23)CC1`, the inhibition in assay [1] was determined as 20%; in assay [3], 100%. In assay [2], this molecule showed a pKi of 7.42.
As for `CCCN1CCCCC1CCOc1nc2ccsc2n2cccc12` (configuration not stated), the inhibition in assay [1] turned out to be 0%; in assay [3], 72%.
For `CCCCCN1CCC(COc2nc3ccsc3n3cccc23)CC1`, the inhibition in assay [1] worked out at 55%; in assay [3], 99%. Moreover, the pKi in assay [2] is 7.59.
In assay [4], `CCCCN1CCC(CNC(=O)c2c3n(c4ccccc24)CCCO3)CC1` [PIBOSEROD] had a pKi of less than 6.00.
For `CCC(C)N1CCC(COc2nc3ccsc3n3cccc23)CC1` (configuration not stated), the figures for the inhibition in assay [1] and in assay [3] were 2% and 56%, respectively.
Consider `c1cc2c(OCCCCN3CCCCC3)nc3ccsc3n2c1`, for which the figures for the inhibition in assay [1] and in assay [3] were 16% and 100%, respectively. In assay [2], this molecule gave a negative logarithm of the Ki (pKi) of 7.24.
For the molecule `CCCCN1CCCC(COc2nc3ccsc3n3cccc23)C1` (configuration not stated), the inhibition in assay [1] was 0%; in assay [3], 82%.
The corresponding values for `CN(CCOc1nc2ccsc2n2cccc12)Cc1ccccc1` are 2% and 20%.
`CCCN1CCC(COc2nc3ccsc3n3cccc23)CC1`: the inhibition in assay [1] stood at 97%; in assay [3] it was 100%. In assay [2], this molecule showed a pKi of 7.79.
The corresponding values for `Cc1csc2nc(OCC3CCN(C(C)C)CC3)c3cccn3c12` are 30%, 100% and 8.19.
